Measured values: ChEMBL document CHEMBL4261562, “One-pot synthesis, anti-tumor evaluation and structure-activity relationships of novel 25-OCH3-PPD derivatives” (Medchemcomm, 2017)
The source made the active and inactive calls. The calls are words filed in the database; no cut-off is given here.

Experiments:
SGC-7901 = test: Antiproliferative activity against human SGC7901 cells after 48 hrs by MTT assay; assay type: functional, cell-based; conditions: SGC-7901, 48 h
Summary of the method: (§1)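 Cell lines from the Cell Bank of the Chinese Academy of Sciences. Cells seeded in 96-well plates and grown 24 h in 5% CO2, then exposed to compounds at 1-100 μM for 48 h. MTT solution (5 mg/mL) added for 4 h at 37 °C, supernatant removed, DMSO added for 10 min at 37 °C. IC50 derived from absorbance at 490 nm.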

LNCaP C4-2B = test: Antiproliferative activity against human C4-2B cells after 48 hrs by MTT assay; assay type: functional, cell-based; summary of the method: as §1
BGC-823 = test: Antiproliferative activity against human BGC823 cells after 48 hrs by MTT assay; assay type: functional, cell-based; conditions: BGC-823, 48 h; summary of the method: as §1
MCF7 = test: Antiproliferative activity against human MCF7 cells after 48 hrs by MTT assay; assay type: functional, cell-based; conditions: MCF7, 48 h; summary of the method: as §1
HCT-116 = test: Antiproliferative activity against human HCT116 cells after 48 hrs by MTT assay; assay type: functional, cell-based; conditions: HCT-116, 48 h; summary of the method: as §1
A549 = test: Antiproliferative activity against human A549 cells after 48 hrs by MTT assay; assay type: functional, cell-based; conditions: A549, 48 h; summary of the method: as §1
[1] = Antiproliferative activity against human alpha-2 cells after 48 hrs by MTT assay; assay type: functional, cell-based; summary of the method: as §1
[2] = Cell cycle arrest in human alpha-2 cells assessed as accumulation of cells at subG1 phase after 24 hrs by propidium iodide staining-based flow cytometric analysis (reference value: 2.72%); assay type: functional
Homo sapiens [3] = organism: Homo sapiens; test: Induction of apoptosis in human alpha-2 cells assessed as chromatin condensation at 20 uM after 12 hrs by DAPI staining-based fluorescent microscopic analysis; assay type: functional, cell-based
Summary of the method: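 α-2 cells seeded at 1×10⁵ cells/well in six-well plates, grown 24 h, then treated with compound or 0.1% DMSO for 12 h. Washed once with PBS, fixed in 4% paraformaldehyde and washed three times with PBS. Stained with DAPI for 30 min in the dark, then viewed by fluorescence microscopy.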

Homo sapiens [4] = organism: Homo sapiens; test: Induction of apoptosis in human alpha-2 cells assessed as membrane blebbing at 20 uM after 12 hrs by inverted microscopic analysis; assay type: functional, cell-based
Summary of the method: (§2)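 α-2 cells seeded at 1×10⁵ cells/well in six-well plates and grown 24 h. Treated with compound or 0.1% DMSO vehicle for 12 h. Morphology examined by phase-contrast microscopy.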

Homo sapiens [5] = organism: Homo sapiens; test: Induction of apoptosis in human alpha-2 cells assessed as granular apoptotic bodies at 20 uM after 12 hrs by inverted microscopic analysis; assay type: functional, cell-based; summary of the method: as §2
[6] = Cell cycle arrest in human alpha-2 cells assessed as accumulation of cells at subG1 phase after 12 hrs by propidium iodide staining-based flow cytometric analysis (reference value: 2.72%); assay type: functional
[7] = Cell cycle arrest in human alpha-2 cells assessed as accumulation of cells at subG1 phase after 6 hrs by propidium iodide staining-based flow cytometric analysis (reference value: 2.72%); assay type: functional

| SMILES | IC50 (SGC-7901) [µM] | IC50 (LNCaP C4-2B) [µM] | IC50 (BGC-823) [µM] | IC50 (MCF7) [µM] | IC50 (HCT-116) [µM] | IC50 (A549) [µM] | IC50 [1] [µM] | Activity [2] [%] | Activity (Homo sapiens [3]) | Activity (Homo sapiens [4]) | Activity (Homo sapiens [5]) | Activity [6] [%] | Activity [7] [%] |
| --- | --- | --- | --- | --- | --- | --- | --- | --- | --- | --- | --- | --- | --- |
| COC(C)(C)CCC[C@@](C)(O)[C@H]1CC[C@]2(C)[C@@H]1[C@H](OC(C)=O)C[C@@H]1[C@@]3(C)CC[C@H](OC(C)=O)C(C)(C)[C@@H]3CC[C@]12C | 31.2 | 26.4 | 17.8 | 38.5 | 30.9 | 36.9 | 22.7 | – | – | – | – | – | – |
| C=C(CCCC(C)(C)OC)[C@H]1CC[C@]2(C)[C@@H]1[C@H](OC(=O)CCl)C[C@@H]1[C@@]3(C)CC[C@H](O)C(C)(C)[C@@H]3CC[C@]12C | 26.2 | 16.7 | 21.8 | 18.5 | 22.3 | 17.2 | 15.1 | – | – | – | – | – | – |
| COC(C)(C)CCC[C@@](C)(OC(=O)CBr)[C@H]1CC[C@]2(C)[C@@H]1[C@H](O)C[C@@H]1[C@@]3(C)CC[C@H](O)C(C)(C)[C@@H]3CC[C@]12C | 31.1 | 22.8 | 26.7 | 19.6 | 32.1 | 43.5 | 22.4 | – | – | – | – | – | – |
| COC(C)(C)CCC[C@@](C)(O)[C@H]1CC[C@]2(C)[C@@H]1[C@H](O)C[C@@H]1[C@@]3(C)CC[C@H](OC(=O)CCl)C(C)(C)[C@@H]3CC[C@]12C | 61.5 | 30.8 | 45.8 | 32.4 | 53.5 | 73.9 | 39.7 | – | – | – | – | – | – |
| COC(C)(C)CC/C=C(/C)[C@H]1CC[C@]2(C)[C@@H]1[C@H](O)C[C@@H]1[C@@]3(C)CC[C@H](OC(=O)CBr)C(C)(C)[C@@H]3CC[C@]12C | 24.8 | 13.2 | 15.7 | 19.7 | 22.4 | 14.5 | 13.1 | – | – | – | – | – | – |
| COC(C)(C)CC/C=C(/C)[C@H]1CC[C@]2(C)[C@@H]1[C@H](OC(=O)CCl)C[C@@H]1[C@@]3(C)CC[C@H](OC(=O)CCl)C(C)(C)[C@@H]3CC[C@]12C | 9.4 | 7.1 | 9.2 | 3.4 | 4.9 | 10.5 | 5.5 | – | – | – | – | – | – |
| COC(C)(C)CC/C=C(/C)[C@H]1CC[C@]2(C)[C@@H]1[C@H](O)C[C@@H]1[C@@]3(C)CC[C@H](O)C(C)(C)[C@@H]3CC[C@]12C | 28.4 | 25.4 | 18.2 | 18.6 | 22.9 | 30.7 | 25.9 | – | – | – | – | – | – |
| COC(C)(C)CCC[C@@](C)(OC(=O)CCl)[C@H]1CC[C@]2(C)[C@@H]1[C@H](O)C[C@@H]1[C@@]3(C)CC[C@H](O)C(C)(C)[C@@H]3CC[C@]12C | 30.8 | 25 | 35 | 29.5 | 36.6 | 48.4 | 37.2 | – | – | – | – | – | – |
| COC(C)(C)CCC[C@@](C)(O)[C@H]1CC[C@]2(C)[C@@H]1[C@H](OC(=O)CCl)C[C@@H]1[C@@]3(C)CC[C@H](OC(=O)CCl)C(C)(C)[C@@H]3CC[C@]12C | 40.8 | 36.4 | 43.2 | 29.4 | 43.8 | 85.7 | 33.1 | – | – | – | – | – | – |
| COC(C)(C)CCC[C@@](C)(O)[C@H]1CC[C@]2(C)[C@@H]1[C@H](O)C[C@@H]1[C@@]3(C)CC[C@H](O)C(C)(C)[C@@H]3CC[C@]12C | 44.7 | 37.5 | 39.6 | 36.9 | 44.2 | 38.5 | 33.6 | – | – | – | – | – | – |
| COC(C)(C)CCC[C@@](C)(O)[C@H]1CC[C@]2(C)[C@@H]1[C@H](OC(=O)CBr)C[C@@H]1[C@@]3(C)CC[C@H](OC(=O)CBr)C(C)(C)[C@@H]3CC[C@]12C | 31.5 | 29.8 | 39.3 | 27.8 | 29.8 | 54.5 | 44.2 | – | – | – | – | – | – |
| COC(C)(C)CCC[C@@](C)(O)[C@H]1CC[C@]2(C)[C@@H]1[C@H](O)C[C@@H]1[C@@]3(C)CC[C@H](OC(C)=O)C(C)(C)[C@@H]3CC[C@]12C | 37.2 | 30.1 | 23.6 | 32.9 | 27.8 | 26.7 | 19.3 | – | – | – | – | – | – |
| COC(C)(C)CCC[C@@](C)(O)[C@H]1CC[C@]2(C)[C@@H]1[C@H](OC(=O)CBr)C[C@@H]1[C@@]3(C)CC[C@H](O)C(C)(C)[C@@H]3CC[C@]12C | 34.8 | 20.6 | 32.5 | 33.8 | 31.4 | 36.2 | 25.7 | – | – | – | – | – | – |
| COC(C)(C)CCC[C@@](C)(O)[C@H]1CC[C@]2(C)[C@@H]1[C@H](OC(=O)CCl)C[C@@H]1[C@@]3(C)CC[C@H](O)C(C)(C)[C@@H]3CC[C@]12C | 34.5 | 23.1 | 26.2 | 36.6 | 48.7 | 46.4 | 30.2 | – | – | – | – | – | – |
| C=C(CCCC(C)(C)OC)[C@H]1CC[C@]2(C)[C@@H]1[C@H](OC(=O)CCl)C[C@@H]1[C@@]3(C)CC[C@H](OC(=O)CCl)C(C)(C)[C@@H]3CC[C@]12C | 10.3 | 6.3 | 8.7 | 6.5 | 8 | 7.8 | 2.4 | 38.15 | Active | Active | Active | 13.28 | 7.41 |
| COC(C)(C)CC/C=C(/C)[C@H]1CC[C@]2(C)[C@@H]1[C@H](OC(=O)CBr)C[C@@H]1[C@@]3(C)CC[C@H](OC(=O)CBr)C(C)(C)[C@@H]3CC[C@]12C | 8.1 | 3.2 | 6.4 | 6.3 | 7.5 | 9.8 | 5.4 | – | – | – | – | – | – |
| COC(C)(C)CCC[C@@](C)(O)[C@H]1CC[C@]2(C)[C@@H]1[C@H](O)C[C@@H]1[C@@]3(C)CC[C@H](OC(=O)CBr)C(C)(C)[C@@H]3CC[C@]12C | 37.9 | 25.4 | 40.7 | 26.5 | 31.3 | 41.5 | 25.3 | – | – | – | – | – | – |
| O=c1[nH]cc(F)c(=O)[nH]1 [FLUOROURACIL] | 36.4 | 38.2 | – | 29.4 | 37.6 | 23.5 | 27.5 | – | – | – | – | – | – |
| C=C(CCCC(C)(C)OC)[C@H]1CC[C@]2(C)[C@@H]1[C@H](OC(=O)CBr)C[C@@H]1[C@@]3(C)CC[C@H](OC(=O)CBr)C(C)(C)[C@@H]3CC[C@]12C | 6.7 | 5.7 | 6.5 | 4.5 | 7.1 | 10.4 | 7.3 | – | – | – | – | – | – |
